The molecules below were run against Sodium- and chloride-dependent GABA transporter 1 (Mus musculus) (UniProt P31648) (assay: Inhibition of NO711 binding to mouse GAT1 expressed in HEK293 cell membranes assessed as residual binding at 1 uM preincubated for 4 hrs followed by NO711 addition and measured after 40 mins by LC-ESI-MS/MS analysis relative to control).
Method in brief: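 Single hydrazones formed in situ in the presence of mouse GAT1 from one aldehyde (1.0 µM) and hydrazine (200 µM). Formation ran 4 h, then NO711 MS marker was added for 40 min. Specifically bound NO711 was freed from the target and quantified by LC-ESI-MS/MS. Results are % remaining specific binding, means±SD of four replicates.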
`O=Cc1ccc(-c2ccccc2Br)o1` gave an Activity of 129%. In the case of `O=Cc1ccccc1-c1ccc(F)cc1F`, the Activity is reported as 97%. `O=C(O)[C@H]1CNC[C@@H](CCN/N=C/c2ccc(-c3ccccc3)o2)C1` (racemic) showed an Activity of 61%. With `O=C(O)[C@H]1CNC[C@@H](CCN/N=C/c2ccc(-c3ccc(F)c(C(F)(F)F)c3)o2)C1` (racemic) the Activity was 72%. In the case of `O=C(O)[C@H]1CNC[C@H](CN/N=C/c2ccccc2-n2cccc2)C1` (racemic), the Activity is reported as > 50%. With `O=C(O)[C@H]1CNC[C@H](CCN/N=C/c2csc3ccccc23)C1` (racemic) the Activity was > 50%. With `O=C(O)[C@H]1CNC[C@H](CN/N=C/c2cccn2-c2ccc(C(F)(F)F)cc2)C1` (racemic) the Activity was > 50%. For `O=Cc1cccn1-c1ccc(C(F)(F)F)cc1`, the Activity was 87%. `O=Cc1ccccc1-c1cccnc1` gave an Activity of 119%. In the case of `O=C(O)[C@H]1CNC[C@@H](CN/N=C/c2ccc(-c3cccc(C(F)(F)F)c3)o2)C1` (racemic), the Activity is reported as 38%. `Cc1ccsc1-c1sc(C=O)cc1C` gave an Activity of 106%. In the case of `O=C(O)[C@H]1CNC[C@@H](CN/N=C/c2ccc(-c3ccc(Cl)cc3Cl)o2)C1` (racemic), the Activity is reported as 40%. Work on `O=C(O)[C@H]1CNC[C@@H](CN/N=C/c2sccc2-c2ccccc2Cl)C1` (racemic) yielded an Activity of 84%. For `O=Cc1cnc(-c2cccc3ccccc23)nc1`, the Activity was 124%. `O=Cc1ccc(-c2ccc(F)c(C(F)(F)F)c2)o1` showed an Activity of 99%. `O=C(O)[C@H]1CNC[C@@H](CCN/N=C/c2ccc(-c3cc(C(F)(F)F)cc(C(F)(F)F)c3)o2)C1` (racemic) was tested, and the Activity was 76%. For `O=Cc1cccc(Oc2ccccc2)c1`, the Activity was 109%. In the case of `O=Cc1ccc(-c2cc(C(F)(F)F)cc(C(F)(F)F)c2)o1`, the Activity is reported as 103%. With `Cc1ccc(-c2ccsc2C=O)cc1` the Activity was 109%. For `O=Cc1ccc(-c2ccc(Cl)cc2F)o1`, the Activity was 97%. `O=Cc1cnc(-c2ccco2)nc1` gave an Activity of 118%. In the case of `O=Cc1ccccc1-c1cccs1`, the Activity is reported as 107%. For `O=Cc1ccc(-c2ccccc2)[nH]1`, the Activity was 98%. `O=C(O)[C@H]1CNC[C@@H](CN/N=C/c2ccccc2-c2cccs2)C1` (racemic) showed an Activity of 87%. In the case of `O=C(O)[C@H]1CNC[C@@H](CN/N=C/c2ccc(Br)o2)C1` (racemic), the Activity is reported as 55%. `O=C(O)[C@H]1CNC[C@@H](CCN/N=C/c2ccc(-c3cccc4ccccc34)o2)C1` (racemic) gave an Activity of 58%. With `O=Cc1cc(Br)co1` the Activity was 126%. Molecule `COc1cc(C=O)cc(OC)c1O` has an Activity of 99%. `O=Cc1ccc(-c2ccccc2Cl)o1` showed an Activity of 99%. In the case of `O=C(O)[C@H]1CNC[C@H](CCN/N=C/c2cccn2-c2ccc(C(F)(F)F)cc2)C1` (racemic), the Activity is reported as > 50%. For `O=Cc1cnc(-c2ccccc2)nc1`, the Activity was 113%. `O=Cc1ccccc1-c1cc(F)ccc1F` was tested, and the Activity was 98%. For `O=Cc1ccc([N+](=O)[O-])cc1`, the Activity was 113%. `O=C(O)[C@H]1CNC[C@@H](CCN/N=C/c2ccc(-c3ccccc3Cl)o2)C1` (racemic) was tested, and the Activity was 52%. `O=C(O)[C@H]1CNC[C@@H](CN/N=C/c2cncnc2)C1` (racemic) showed an Activity of 64%. Work on `O=Cc1sccc1-c1ccccc1F` yielded an Activity of 121%. `O=Cc1sccc1-c1ccccc1Cl` gave an Activity of 121%. For `O=C(O)[C@H]1CNC[C@@H](CN/N=C/c2ccc(-c3ccn[nH]3)o2)C1` (racemic), the Activity was 81%. In the case of `O=Cc1sccc1-n1cccc1`, the Activity is reported as 82%. `Cc1ccsc1-c1ccccc1C=O` gave an Activity of 105%. Molecule `COc1ccc(F)cc1-c1ccccc1/C=N/NC[C@@H]1CNC[C@H](C(=O)O)C1` (racemic) has an Activity of 72%. In the case of `O=C(O)[C@H]1CNC[C@@H](CN/N=C/c2cccn2-c2ccc(C(F)(F)F)cc2)C1` (racemic), the Activity is reported as 75%. `O=Cc1sccc1-c1ccc(Cl)cc1` gave an Activity of 113%. Molecule `Cc1ccccc1-c1ccsc1/C=N/NCC[C@@H]1CNC[C@H](C(=O)O)C1` (racemic) has an Activity of 64%. `O=C(O)[C@H]1CNC[C@@H](CCN/N=C/c2ccc(-c3ccccc3OC(F)(F)F)o2)C1` (racemic) was tested, and the Activity was 59%. Molecule `O=C(O)[C@H]1CNC[C@@H](CN/N=C/c2sccc2-c2ccc(Cl)cc2Cl)C1` (racemic) has an Activity of 81%. `O=Cc1ccnc2ccccc12` gave an Activity of 100%. For `COc1cccc(F)c1-c1ccccc1/C=N/NC[C@@H]1CNC[C@H](C(=O)O)C1` (racemic), the Activity was 70%. With `O=Cc1cccc(-c2ccc(Cl)cc2)c1` the Activity was 108%. With `O=C(O)[C@H]1CNC[C@@H](CN/N=C/c2ccccc2-c2cc(F)cc(F)c2)C1` (racemic) the Activity was 90%. For `Cc1ccsc1-c1sc(/C=N/NC[C@H]2CNC[C@H](C(=O)O)C2)cc1C` (racemic), the Activity was > 50%. `O=C(O)[C@H]1CNC[C@@H](CN/N=C/c2cccc(-c3ccccc3)c2)C1` (racemic) showed an Activity of 52%. For `O=C(O)[C@H]1CNC[C@@H](CN/N=C/c2ccc[nH]2)C1` (racemic), the Activity was 89%. With `O=C(O)[C@H]1CNC[C@H](CCN/N=C/c2ccccc2-n2cccc2)C1` (racemic) the Activity was > 50%. For `COc1cc(F)ccc1-c1ccccc1C=O`, the Activity was 101%. `O=C(O)[C@H]1CNC[C@@H](CN/N=C/c2cnc(-c3ccccc3F)nc2)C1` (racemic) gave an Activity of 68%. In the case of `O=Cc1ccc(-c2ccccc2)o1`, the Activity is reported as 82%. With `O=C(O)[C@H]1CNC[C@@H](CN/N=C/c2ccccc2-c2cccnc2)C1` (racemic) the Activity was 93%. With `COc1cc(F)ccc1-c1ccccc1/C=N/NC[C@@H]1CNC[C@H](C(=O)O)C1` (racemic) the Activity was 80%. In the case of `O=C(O)[C@H]1CNC[C@@H](CN/N=C/c2ccc(-c3ccc(Cl)cc3)o2)C1` (racemic), the Activity is reported as 56%. With `O=Cc1ccc(Br)o1` the Activity was 127%. `O=C(O)[C@H]1CNC[C@@H](CN/N=C/c2ccc(-c3ccccc3OC(F)(F)F)o2)C1` (racemic) was tested, and the Activity was 66%. `O=C(O)[C@H]1CNC[C@@H](CN/N=C/c2ccccc2-n2cccc2)C1` (racemic) gave an Activity of 91%. Molecule `O=Cc1ccc(-c2ccccc2C(F)(F)F)o1` has an Activity of 90%. In the case of `O=Cc1ccco1`, the Activity is reported as 107%. In the case of `O=C(O)[C@H]1CNC[C@@H](CN/N=C/c2ccc(-c3ccccc3)s2)C1` (racemic), the Activity is reported as 55%. `O=Cc1ccc(-c2ccc(Cl)cc2)s1` gave an Activity of 107%. `O=C(O)[C@H]1CNC[C@@H](CN/N=C/c2ccc3ccccc3n2)C1` (racemic) gave an Activity of 81%. With `O=Cc1ccc(-c2ccc(Cl)cc2[N+](=O)[O-])o1` the Activity was 72%. With `O=Cc1ccc[nH]1` the Activity was 107%. `COc1ccccc1/C=N/NC[C@@H]1CNC[C@H](C(=O)O)C1` (racemic) showed an Activity of 85%. For `O=C(O)[C@H]1CNC[C@@H](CN/N=C/c2cccs2)C1` (racemic), the Activity was 67%. `O=Cc1cncnc1` showed an Activity of 118%. For `O=C(O)[C@H]1CNC[C@@H](CN/N=C/c2cccc(-c3ccc(F)cc3)c2)C1` (racemic), the Activity was 50%. Molecule `O=Cc1cnc(-c2ccccn2)nc1` has an Activity of 106%. `O=C(O)[C@H]1CNC[C@@H](CCN/N=C/c2ccc(-c3ccc(Br)cc3)o2)C1` (racemic) gave an Activity of 65%. With `O=Cc1ccc(-c2cccc3ccccc23)o1` the Activity was 92%. `O=C(O)[C@H]1CNC[C@@H](CN/N=C/c2ccc([N+](=O)[O-])cc2)C1` (racemic) gave an Activity of 83%. `O=C(O)[C@H]1CNC[C@@H](CCN/N=C/c2csc3ccccc23)C1` (racemic) gave an Activity of 75%. With `COc1ccc(F)cc1-c1ccccc1C=O` the Activity was 108%. Molecule `O=Cc1sccc1-c1ccc(C(F)(F)F)cc1C(F)(F)F` has an Activity of 129%. In the case of `Cc1ccc(-c2ccsc2/C=N/NCC[C@@H]2CNC[C@H](C(=O)O)C2)cc1` (racemic), the Activity is reported as 83%. `O=Cc1cnc(-c2cccs2)nc1` showed an Activity of 103%. For `O=C(O)[C@H]1CNC[C@H](CN/N=C/c2sccc2-n2cccc2)C1` (racemic), the Activity was > 50%. `Cc1ccc(-c2cccc(C=O)c2)cc1` showed an Activity of 104%. Work on `O=Cc1ccc(-c2cccc(C(F)(F)F)c2)o1` yielded an Activity of 70%. For `O=C(O)[C@H]1CNC[C@H](CN/N=C/c2ccc(-c3ccc(C(F)(F)F)cc3Cl)o2)C1` (racemic), the Activity was > 50%. `O=Cc1ccccc1-c1cccc(F)c1F` gave an Activity of 107%. With `O=C(O)[C@H]1CNC[C@@H](CN/N=C/c2ccc(-c3cccc(Cl)c3)o2)C1` (racemic) the Activity was 46%. In the case of `O=C(O)[C@H]1CNC[C@@H](CN/N=C/c2ccc(-c3ccccc3C(F)(F)F)o2)C1` (racemic), the Activity is reported as 49%. In the case of `O=C(O)[C@H]1CNC[C@H](CCN/N=C/c2ccc(-c3ccc(C(F)(F)F)cc3Cl)o2)C1` (racemic), the Activity is reported as > 50%. `O=Cc1cnc(N2CCCCC2)nc1` gave an Activity of 108%. In the case of `O=C(O)[C@H]1CNC[C@@H](CN/N=C/c2ccc(-c3ccc(Cl)cc3)s2)C1` (racemic), the Activity is reported as 75%. `Nc1ncc(-c2ccccc2C=O)cn1` gave an Activity of 121%. For `O=Cc1sccc1-c1ccccc1`, the Activity was 113%. For `O=Cc1cnc(-c2ccccc2F)nc1`, the Activity was 116%. In the case of `O=Cc1ccccc1-n1cccc1`, the Activity is reported as 92%. For `O=C(O)[C@H]1CNC[C@H](CCN/N=C/c2ccc(-c3ccccc3OC(F)(F)F)o2)C1` (racemic), the Activity was > 50%. Work on `Cn1cnnc1Sc1ccc(C=O)o1` yielded an Activity of 86%. In the case of `O=C(O)[C@H]1CNC[C@@H](CN/N=C/c2ccnc3ccccc23)C1` (racemic), the Activity is reported as 74%. Molecule `O=Cc1sccc1-c1ccc(F)cc1F` has an Activity of 118%. In the case of `O=Cc1ccccc1-c1cc(F)cc(F)c1`, the Activity is reported as 112%. `O=Cc1ccc(-c2ccccc2OC(F)(F)F)o1` gave an Activity of 88%. In the case of `Cc1ccc(-c2ccsc2/C=N/NC[C@@H]2CNC[C@H](C(=O)O)C2)c(C)c1` (racemic), the Activity is reported as 80%. Work on `O=C(O)[C@H]1CNC[C@@H](CCN/N=C/c2ccc(C#Cc3ccccc3)s2)C1` (racemic) yielded an Activity of 71%. With `O=Cc1ccc(-c2cccc(Cl)c2)o1` the Activity was 103%. For `O=Cc1ccc(-c2ccc(Cl)cc2Cl)o1`, the Activity was 97%. Molecule `O=C(O)[C@H]1CNC[C@@H](CN/N=C/c2cnc(-c3ccc4ccccc4c3)nc2)C1` (racemic) has an Activity of 27%. Molecule `Cc1ccsc1-c1sc(/C=N/NCC[C@@H]2CNC[C@H](C(=O)O)C2)cc1C` (racemic) has an Activity of 79%.
